Assay results published in ChEMBL document CHEMBL1131208, “Substituted 2-iminopiperidines as inhibitors of human nitric oxide synthase isoforms” (J Med Chem, 1998).

What follows are molecules tested against Nitric oxide synthase 1 (Homo sapiens, UniProt P29475) (assay: Inhibition of human Neuronal nitric oxide synthase).
Sequence of Nitric oxide synthase 1 (P29475 whole entry): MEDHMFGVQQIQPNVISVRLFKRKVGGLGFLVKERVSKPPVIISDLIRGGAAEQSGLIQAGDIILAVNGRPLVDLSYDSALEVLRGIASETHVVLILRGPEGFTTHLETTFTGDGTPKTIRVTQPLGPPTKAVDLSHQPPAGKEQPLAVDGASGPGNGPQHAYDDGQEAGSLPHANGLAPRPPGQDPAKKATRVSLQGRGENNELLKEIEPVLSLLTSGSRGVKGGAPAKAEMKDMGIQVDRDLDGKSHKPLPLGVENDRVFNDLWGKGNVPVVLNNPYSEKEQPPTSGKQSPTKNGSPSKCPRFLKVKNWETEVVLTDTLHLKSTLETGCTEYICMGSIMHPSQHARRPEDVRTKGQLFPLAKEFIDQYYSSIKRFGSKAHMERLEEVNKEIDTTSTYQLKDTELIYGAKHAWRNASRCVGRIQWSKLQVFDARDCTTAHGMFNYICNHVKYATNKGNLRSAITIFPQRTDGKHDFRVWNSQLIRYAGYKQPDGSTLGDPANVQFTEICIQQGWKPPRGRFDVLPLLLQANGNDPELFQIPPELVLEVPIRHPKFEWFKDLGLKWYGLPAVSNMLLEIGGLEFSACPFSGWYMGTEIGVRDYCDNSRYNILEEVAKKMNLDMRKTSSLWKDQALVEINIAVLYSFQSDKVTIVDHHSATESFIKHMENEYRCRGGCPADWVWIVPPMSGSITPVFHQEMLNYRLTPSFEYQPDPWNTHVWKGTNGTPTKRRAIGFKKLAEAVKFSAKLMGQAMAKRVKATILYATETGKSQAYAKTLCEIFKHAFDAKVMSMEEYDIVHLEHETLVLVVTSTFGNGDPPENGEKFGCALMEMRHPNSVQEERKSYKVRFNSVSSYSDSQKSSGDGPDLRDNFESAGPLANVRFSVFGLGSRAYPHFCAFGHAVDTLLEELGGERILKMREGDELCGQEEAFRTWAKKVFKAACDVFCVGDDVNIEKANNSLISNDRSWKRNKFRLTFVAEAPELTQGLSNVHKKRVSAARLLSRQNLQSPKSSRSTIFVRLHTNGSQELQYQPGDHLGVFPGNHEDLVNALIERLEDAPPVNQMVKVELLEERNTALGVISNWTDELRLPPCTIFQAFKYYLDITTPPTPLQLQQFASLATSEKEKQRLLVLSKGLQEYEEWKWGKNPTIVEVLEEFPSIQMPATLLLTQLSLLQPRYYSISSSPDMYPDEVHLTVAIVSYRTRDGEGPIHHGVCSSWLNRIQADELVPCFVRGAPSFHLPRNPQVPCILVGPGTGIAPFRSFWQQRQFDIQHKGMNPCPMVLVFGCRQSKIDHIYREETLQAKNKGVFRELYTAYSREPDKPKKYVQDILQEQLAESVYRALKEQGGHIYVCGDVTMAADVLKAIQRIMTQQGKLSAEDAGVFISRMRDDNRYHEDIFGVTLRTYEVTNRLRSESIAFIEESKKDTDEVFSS

First: CCC1CCNC(=N)C1 (stereo not given)
Second: CCCC1CCN=C(N)C1 (stereo not given)
The IC50 of the first is lower: 1.6 µM for the first, > 100 µM for the second. The first is the more potent here.

Going from CC1CCCN=C1N (stereo not given) to CC1CCCC(N)=N1 (stereo not given), the IC50 falls from 0.7 µM to 0.4 µM (1.7-fold). The second is the more potent here.

CNC1=NCCCC1 and CN1CCCCC1=N cannot be ordered by IC50: > 100 µM for the first, > 100 µM for the second.

Going from NC1=NC(C(F)(F)F)CCC1 (stereo not given) to NC1=NCCC(C(F)(F)F)C1 (stereo not given), the IC50 rises from 0.5 µM to 3.3 µM (6.6-fold). The first is the more potent here.

Compared with CC1(C)CCN=C(N)C1, CC1CC(N)=NC(C)C1 (stereo not given) is 98-fold lower in IC50: 5.9 µM for the first, 0.06 µM for the second. The second is the more potent here.

First: NC1=NC(Cc2ccccc2)CCC1 (stereo not given)
Second: CCCC1CCCC(N)=N1 (stereo not given)
The IC50 of the first is 1.8-fold higher: 0.9 µM for the first, 0.5 µM for the second. The second is the more potent here.

First: NC1=Nc2ccccc2CC1
Second: NC1=NC(C2CCCCC2)CCC1 (stereo not given)
The IC50 of the first is 5.3-fold higher: 28 µM for the first, 5.3 µM for the second. The second is the more potent here.

Each molecule was assayed against Nitric oxide synthase (inducible and endothelial) (Homo sapiens) (UniProt P35228+P29474) (assay: Selectivity is the ratio between the IC50 values of heNOS and hiNOS).
Format: protein assay
Outline: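 Recombinant human iNOS/eNOS expressed in Sf9 cells (baculovirus), partially purified by DEAE-Sepharose. Eight inhibitor concentrations were tested with 30 μM final L-arginine containing [3H]arginine, in Tris pH 7.6 with BSA, DTT, CaCl2, FAD, tetrahydrobiopterin and NADPH, 15 min at 37 °C. eNOS also had 40 nM calmodulin. [3H]citrulline was separated on cation-exchange resin and counted. Assays were run at least in duplicate; IC50 was derived.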

Sequence of Nitric oxide synthase (inducible and endothelial) (Homo sapiens) (P35228 whole entry, looked up, one chain of several): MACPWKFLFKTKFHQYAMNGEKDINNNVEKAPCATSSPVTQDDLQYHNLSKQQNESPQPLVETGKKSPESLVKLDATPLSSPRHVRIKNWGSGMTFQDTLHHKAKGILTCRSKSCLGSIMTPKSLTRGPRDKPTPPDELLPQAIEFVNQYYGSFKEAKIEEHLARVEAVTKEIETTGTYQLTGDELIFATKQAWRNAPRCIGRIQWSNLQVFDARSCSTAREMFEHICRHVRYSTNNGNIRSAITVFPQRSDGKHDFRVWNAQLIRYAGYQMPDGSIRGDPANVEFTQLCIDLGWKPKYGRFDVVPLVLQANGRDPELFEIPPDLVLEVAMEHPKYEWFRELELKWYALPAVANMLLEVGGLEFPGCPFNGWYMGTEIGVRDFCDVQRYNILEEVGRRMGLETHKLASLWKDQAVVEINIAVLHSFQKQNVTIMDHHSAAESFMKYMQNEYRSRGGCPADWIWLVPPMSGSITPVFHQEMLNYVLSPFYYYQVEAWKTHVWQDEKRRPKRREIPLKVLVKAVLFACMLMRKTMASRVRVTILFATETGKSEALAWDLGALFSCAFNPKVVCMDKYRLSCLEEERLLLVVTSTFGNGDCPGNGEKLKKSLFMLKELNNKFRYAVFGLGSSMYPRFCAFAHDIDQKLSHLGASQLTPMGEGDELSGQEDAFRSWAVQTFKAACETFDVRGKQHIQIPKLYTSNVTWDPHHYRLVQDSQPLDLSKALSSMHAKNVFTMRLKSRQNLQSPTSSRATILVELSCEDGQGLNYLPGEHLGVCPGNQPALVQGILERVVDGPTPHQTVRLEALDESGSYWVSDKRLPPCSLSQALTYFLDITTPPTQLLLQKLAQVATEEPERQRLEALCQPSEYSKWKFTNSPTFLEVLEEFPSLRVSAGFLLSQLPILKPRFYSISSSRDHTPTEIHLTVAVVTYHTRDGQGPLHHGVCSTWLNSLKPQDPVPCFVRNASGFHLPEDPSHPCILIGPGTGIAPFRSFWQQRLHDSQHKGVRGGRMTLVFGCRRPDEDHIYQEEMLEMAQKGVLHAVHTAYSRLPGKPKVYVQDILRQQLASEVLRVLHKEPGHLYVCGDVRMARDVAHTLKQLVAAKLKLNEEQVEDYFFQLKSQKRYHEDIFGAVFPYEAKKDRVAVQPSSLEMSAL

Going from CCC1CCN=C(N)C1 (stereo not given) to NC1=NCCC(C(F)(F)F)C1 (stereo not given), the Selectivity rises from 5 to 15.

Going from CC1CCCN=C1N (stereo not given) to CC1CCCC(N)=N1 (stereo not given), the Selectivity rises from 0.5 to 1.

Going from NC1=NC(C(F)(F)F)CCC1 (stereo not given) to CCCC1CCCC(N)=N1 (stereo not given), the Selectivity rises from 4 to 11.

First: CC1(C)CCN=C(N)C1
Second: CC1CC(N)=NC(C)C1 (stereo not given)
The Selectivity of the first is lower: 1.6 for the first, 4 for the second.

Going from NC1=NC(CC2CCCCC2)CCC1 (stereo not given) to NC1=NC(C2CCCCC2)CCC1 (stereo not given), the Selectivity falls from 64 to 16.

In the case of NC1=Nc2ccccc2CC1, the Selectivity is reported as 2.

The molecules below were run against T1, Nitric oxide synthase 3 (Homo sapiens, UniProt P29474) (assay: inhibition of human endothelial constitutive Endothelial nitric oxide synthase (heNOS)).
T1 sequence (P29474 whole entry): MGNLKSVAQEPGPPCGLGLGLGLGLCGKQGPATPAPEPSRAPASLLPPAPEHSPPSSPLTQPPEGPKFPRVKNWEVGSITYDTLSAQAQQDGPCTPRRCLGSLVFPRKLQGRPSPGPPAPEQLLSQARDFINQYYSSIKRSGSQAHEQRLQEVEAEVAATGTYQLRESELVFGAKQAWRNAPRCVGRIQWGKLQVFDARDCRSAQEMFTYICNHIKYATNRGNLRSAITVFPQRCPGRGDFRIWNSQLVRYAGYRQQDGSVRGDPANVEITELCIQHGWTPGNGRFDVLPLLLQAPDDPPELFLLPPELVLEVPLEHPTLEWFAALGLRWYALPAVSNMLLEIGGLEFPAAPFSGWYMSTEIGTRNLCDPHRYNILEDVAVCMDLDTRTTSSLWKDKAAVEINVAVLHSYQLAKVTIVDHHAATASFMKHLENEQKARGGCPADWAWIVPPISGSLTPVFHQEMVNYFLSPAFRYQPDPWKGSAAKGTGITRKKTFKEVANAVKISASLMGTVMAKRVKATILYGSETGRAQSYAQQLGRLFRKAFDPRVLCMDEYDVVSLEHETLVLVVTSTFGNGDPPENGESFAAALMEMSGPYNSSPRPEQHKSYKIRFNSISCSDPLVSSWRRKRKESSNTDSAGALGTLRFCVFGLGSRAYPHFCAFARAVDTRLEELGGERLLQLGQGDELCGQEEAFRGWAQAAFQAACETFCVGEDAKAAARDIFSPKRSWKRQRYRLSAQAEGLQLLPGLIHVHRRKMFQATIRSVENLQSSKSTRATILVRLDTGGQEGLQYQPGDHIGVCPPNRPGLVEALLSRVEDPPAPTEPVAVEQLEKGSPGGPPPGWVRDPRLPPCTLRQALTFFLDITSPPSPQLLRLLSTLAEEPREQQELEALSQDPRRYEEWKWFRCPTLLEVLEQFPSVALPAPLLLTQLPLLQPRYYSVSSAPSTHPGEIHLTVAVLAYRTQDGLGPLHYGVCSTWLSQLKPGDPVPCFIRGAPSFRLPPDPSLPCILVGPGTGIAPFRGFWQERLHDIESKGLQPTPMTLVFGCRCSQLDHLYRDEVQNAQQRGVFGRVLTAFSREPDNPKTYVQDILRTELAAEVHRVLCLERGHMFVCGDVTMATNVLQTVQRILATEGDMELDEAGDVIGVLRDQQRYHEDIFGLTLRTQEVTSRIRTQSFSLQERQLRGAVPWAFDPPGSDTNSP

Going from CCC1CCNC(=N)C1 (stereo not given) to CCCC1CCN=C(N)C1 (stereo not given), the IC50 rises from 13 µM to > 100 µM.

Going from CC1CCCN=C1N (stereo not given) to CC1CCC(N)=NC1 (stereo not given), the IC50 rises from 3 µM to 58 µM (19-fold).

CNC1=NCCCC1 and CN1CCCCC1=N cannot be ordered by IC50: > 100 µM for the first, > 100 µM for the second.

First: NC1=NC(C(F)(F)F)CCC1 (stereo not given)
Second: CC1CCCC(N)=N1 (stereo not given)
The IC50 of the first is 3.3-fold higher: 2 µM for the first, 0.6 µM for the second. The second is the more potent here.

First: CC1(C)CCN=C(N)C1
Second: NC1=NCCC(C(F)(F)F)C1 (stereo not given)
The IC50 of the first is 8.9-fold lower: 5.3 µM for the first, 47 µM for the second. The first is the more potent here.

First: CCCC1CCCC(N)=N1 (stereo not given)
Second: NC1=NC(C2CCCCC2)CCC1 (stereo not given)
The IC50 of the first is 65-fold lower: 2.2 µM for the first, 142 µM for the second. The first is the more potent here.

Going from CC1CC(N)=NC(C)C1 (stereo not given) to NC1=Nc2ccccc2CC1, the IC50 rises from 0.3 µM to 218 µM (730-fold).

The molecules below were run against Nitric oxide synthase, inducible (Homo sapiens, UniProt P35228) (assay: Inhibition of human Inducible nitric oxide synthase).
Sequence of Nitric oxide synthase, inducible (P35228 whole entry): as the sequence (P35228 whole entry, looked up, one chain of several) above

Compared with CCC1CCNC(=N)C1 (stereo not given), N=C1CCCCN1 is 2.4-fold lower in IC50: 2.6 µM for the first, 1.1 µM for the second.

First: CC1CCCN=C1N (stereo not given)
Second: CC1CCN=C(N)C1 (stereo not given)
The IC50 of the first is 60-fold higher: 6 µM for the first, 0.1 µM for the second. The second is the more potent here.

Going from CC1CCC(N)=NC1 (stereo not given) to CC1CCCC(N)=N1 (stereo not given), the IC50 falls from 5.1 µM to 0.5 µM (10-fold). The second is the more potent here.

CNC1=NCCCC1 and CN1CCCCC1=N cannot be ordered by IC50: > 100 µM for the first, > 100 µM for the second.

Compared with NC1=NC(C(F)(F)F)CCC1 (stereo not given), NC1=NCCC(C(F)(F)F)C1 (stereo not given) is 6.4-fold higher in IC50: 0.5 µM for the first, 3.2 µM for the second.

Compared with CC1(C)CCN=C(N)C1, CCCC1CCN=C(N)C1 (stereo not given) is higher in IC50: 3.4 µM for the first, > 100 µM for the second. The first is the more potent here.

Going from CCCC1CCCC(N)=N1 (stereo not given) to NC1=NC(C2CCCCC2)CCC1 (stereo not given), the IC50 rises from 0.2 µM to 8.7 µM (43-fold).

Compared with CC1CC(N)=NC(C)C1 (stereo not given), NC1=Nc2ccccc2CC1 is 1200-fold higher in IC50: 0.08 µM for the first, 99 µM for the second.

What follows are molecules tested on Rattus norvegicus (assay: Compound at an oral dose of 10 mg/Kg was tested in vivo for the inhibition of plasma nitrite levels in LPS-treated rats).
Format: functional
Outline: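 Male Lewis rats dosed orally 1 h before intraperitoneal LPS (10–12.5 mg/kg) to induce iNOS. Plasma nitrite/nitrate measured 5 h after LPS by fluorometric assay. Percent inhibition is relative to LPS-only versus saline controls; n = 6 animals/dose.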

Going from CC1CCN=C(N)C1 (stereo not given) to NC1=NCCC(C(F)(F)F)C1 (stereo not given), the inhibition in vivo at 10 mg/kg falls from 87% to 24%.

Compared with CC1CC(N)=NC(C)C1 (stereo not given), NC1=NC(C2CCCCC2)CCC1 (stereo not given) is lower in inhibition in vivo at 10 mg/kg: 98% for the first, 18% for the second.

N=C1CCCCN1 showed an inhibition in vivo at 10 mg/kg of 62%.
